# Compounds with a hit are over-represented: about 4.9% of the library has one in this group of screens.
# NF-kB neuron act: raises NF-kB expression in human neuronal cells; NF-kB reporter expression; stronger effect = higher value; fold change at 12.5 µM; 190,000 tested, 1.6% active; in the data active = fold change above about 3.3
# STAT1 activator: increases IFN-gamma driven STAT1 reporter signal | NIH 3T3 STAT1-luciferase reporter, luminescence; 100% = IFN-gamma alone, no compound | activation (% of control), % at 5.5 µM | 200,000 tested, 2.6% active | AID 932;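 active = activation above the screen-wide mean activation plus 3 SD, cut at about 130% in these data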
# STAT3 inh-1: inhibitors of IL-6 induced STAT3 signaling; 190,000 tested, 0.89% active; inhibition, % at 5.5 µM; U3A cells, IL-6 STAT3-luciferase reporter, luminescence; host cell line lacks STAT1;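 active = inhibition above the mean inhibition across all screened compounds plus 3 SD, cut at about 44% in these data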
# APP 5'UTR act: activates APP 5'UTR luciferase reporter; SH-SY5Y APP 5'UTR luciferase reporter, luminescence; zero percent = DMSO vehicle wells; 190,000 tested, 1% active; activation, % at 2 µM;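 active = activation above a set limit, based on mean plus 3 SD of controls, cut at about 140% in these data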
# STAT3 act: STAT3 signaling activation. AID 871. 190,000 tested, 0.91% active. U3A cells, IL-6 STAT3-luciferase reporter, luminescence; 100% = signal with IL-6 EC80 alone. activation (% of control), % at 5.6 µM;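 active = activation above the screen-wide mean of compound activation plus 3 SD, cut at about 130% in these data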
#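 Detection: reporter luminescence signal / Assay system: STAT1-lacking human U3A cells, STAT3 luciferase reporter / Incubation: compound pre-incubation 1 h before IL-6, then 6 h stimulation at 37 °C / Control set: IL-6-only high control / Read-out: % activation relative to IL-6 control / Probe or stimulus: Interleukin-6, 33 ng/mL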
# STAT1 blocker: inhibitors of IFN-gamma induced STAT1 signaling; NIH 3T3 STAT1-luciferase reporter, luminescence; inhibition, % at 5.5 µM; 200,000 tested, 0.35% active;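 active = inhibition above a set limit, the mean inhibition across all tested compounds plus 3 SD, cut at about 34% in these data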
# STAT3 inh-2: STAT3 inhibition, confirmation assay | inhibition, % at 5.7 µM | U3A cells, IL-6 STAT3 luciferase reporter, luminescence; cell line lacks STAT1 | shares compounds with STAT3 inh-1 | 1,200 tested, 45% active;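 active = inhibition above the hit cutoff computed for the primary STAT3 screen, cut at about 44% in these data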
# NFkB inh 2: inhibits NF-kappaB, counter-screen to STAT3 inhibitors; shares compounds with STAT3 inh-1; 1,200 tested, 36% active; inhibition, % at 5.7 µM; HEK293T NF-kB luciferase reporter, TNF-alpha induced;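 active = inhibition above the mean of solvent-only control wells plus 3 SD, cutoff set per campaign, cut at about 13% in these data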
# STAT1 inh STAT3c: STAT1 inhibition in STAT3 inhibitor counter-screen; shares compounds with STAT3 inh-1; NIH 3T3 STAT1-luciferase reporter, IFN-gamma induced, luminescence; inhibition, % at 5.7 µM; 1,200 tested, 27% active;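 active = inhibition above the mean plus 3 SD of solvent-only control wells, limit set per screening run, cut at about 16% in these data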
# Hits are given with their value; . = inactive; / = no result shown.
SMILES,NF-kB neuron act,STAT1 activator,STAT3 inh-1,APP 5'UTR act,STAT3 act,STAT1 blocker,STAT3 inh-2,NFkB inh 2,STAT1 inh STAT3c
COc1ccc(Cc2noc(CN3CCC(c4ccncc4)CC3)n2)cc1OC,.,.,60,.,.,.,.,14,.
Oc1ccc(-c2nnc(-c3ccc(O)cc3)nn2)cc1,6.1,.,51,.,.,.,62,.,.
C/C(=N/NC(=O)c1ccccn1)c1ccco1,.,.,44,.,.,.,.,.,.
CCOc1ccc2nc(NC(=O)NC3CCCCC3)sc2c1,.,.,.,.,.,.,/,/,/
Fc1ccc(/C=C2\CCCC3=C2Nc2ncnn2C3c2ccc(F)cc2)cc1 (stereo unspecified),.,.,45.1,.,.,.,.,.,18.8
COc1cccc(S(=O)(=O)Nc2ccc(C(=O)Nc3ccncc3)cc2)c1,.,.,.,.,.,.,/,/,/
c1ccc(-c2ncc(-c3ccn[nH]3)s2)cc1,7.3,.,46,230,.,.,.,.,.
Cc1cc2nc(N3C(=O)CNC3=S)sc2cc1C,.,.,48,.,.,.,.,.,.
[O-]/C(=C(\C(=S)NCc1ccccc1)[n+]1ccccc1)c1ccc(Cl)s1,.,.,.,.,.,.,/,/,/
C/C(=N\NC(=O)c1ccc(Cl)cc1)c1cccs1,5.4,.,59,.,.,.,.,.,.
O=C(Nc1ccc(F)c(F)c1)c1ccc(F)c(S(=O)(=O)N2CCOCC2)c1,.,.,46,.,.,.,.,.,.
Nc1ccc(Nc2ccccc2N)cc1,.,.,.,.,.,.,/,/,/
Cc1cccc(N=C2NN=C(c3c(C)[nH]c4ccccc34)CS2)c1,.,.,.,.,.,.,/,/,/
COc1ccc(Nc2oc(COc3ccc(Cl)cc3)nc2C#N)cc1,.,.,47,.,.,.,.,.,.
CC(C)N(Cc1nc(-c2ccc(Cl)cc2)no1)Cc1nccn1C,.,.,.,.,.,.,/,/,/
Nc1nc(Cl)cc(N2CCC(c3cc(-c4ccc(Cl)cc4)n[nH]3)CC2)n1,.,.,53,.,.,.,46,.,21
CC1(C)[C@H]2CC=C(CN3CCC(N4CCC(C(=O)N5CCCC5)CC4)CC3)[C@@H]1C2,.,.,.,.,.,.,/,/,/
CN1/C(=C\C(=O)C[n+]2ccc(C(=O)c3ccccc3)cc2)C(C)(C)c2ccccc21,.,.,56,.,.,.,61,.,.
Cc1ccc2nc(-c3cccc(N)c3)[nH]c2c1,4.8,.,66,.,.,.,.,.,.
CCOC(=O)C1CCN(C(=O)C(C)N(c2ccc(Oc3ccccc3)cc2)S(C)(=O)=O)CC1 (stereo unspecified),.,.,49,.,.,.,.,.,.
COc1cccc(C(=O)Nc2ccc(NC(=O)C(C)(C)C)cn2)c1,.,.,58,138,.,.,.,.,.
COC(=O)c1c(NC(=O)CN2C(=O)NC3(CCc4ccccc4C3)C2=O)sc2c1CCCCC2 (stereo unspecified),.,.,.,.,.,.,/,/,/
O=C(Nc1ccc(N2CCOCC2)c(Cl)c1)c1c(F)c(F)c(F)c(F)c1F,.,.,.,.,.,.,/,/,/
CCc1nnc(NC(=O)c2cc3c(s2)CCCCC3)s1,/,.,.,.,.,.,/,/,/
CC1(C)CC(=O)C=C(NC2=CC3OC(c4ccccc4)OCC3OC2=O)C1 (stereo unspecified),.,.,45,.,.,.,.,23,18
CC(=O)c1cccc(NC(=O)Cc2coc3cc4c(cc23)CCC4)c1,.,.,.,.,.,.,/,/,/
CC(=O)c1cnc(-c2cccc(Cl)c2)s1,.,.,.,.,.,.,/,/,/
CCC(=O)N/N=c1/sc2ccccc2n1C,.,.,.,.,.,.,/,/,/
Cc1sc(NC(=O)CN2CCOCC2)nc1-c1ccc2c(c1)CCN2S(=O)(=O)c1ccccc1,.,.,66,.,.,.,52,22,20
O=C(Cc1cccs1)N1CCN=C1SCc1ccc(Br)cc1,.,.,.,.,.,.,/,/,/

# Bioassay records (PubChem)
